# In paper PMC9048702 (RSC Advances, 2020):
# Several values for one entry are separate records, joined by “and”; a condition that tells them apart may be missing. Equal entries are not always repeated. Where two headings read alike, the source gives them in different places. Marks after values point to notes of the source that are not given here.
# How the values were obtained:
# [1] = system: topoisomerase II (Topo II); experiment: Topo II concentration in HepG2 cells, sandwich ELISA; assay type: cell-based, human; details: HepG2, IC50 concentration, 8 hours
# [2] = system: p38 mitogen-activated protein kinase (MAPK); experiment: MAPK concentration in HepG2 cells, sandwich ELISA; assay type: cell-based, human; details: HepG2, IC50 concentration, 8 hours
# caspase 3 = experiment: qRT-PCR expression of caspase 3 in HepG2; assay type: cell-based, human; details: HepG2, 8 h incubation at IC50 concentration, mean ± SEM
# txnrd1 = experiment: qRT-PCR expression of txnrd1 in HepG2; assay type: cell-based, human; details: for down-regulation (inhibition) of txnrd1 expression: HepG2, 8 h; for Fold induction from untreated cells Txnrd1: HepG2, 8 h incubation at IC50 concentration, mean ± SEM
# cdk1 = experiment: qRT-PCR expression of cdk1 in HepG2; assay type: cell-based, human; details: for inhibition in cdk1 expression: HepG2, 8 h
# MCF7 cells = experiment: MTT anti-proliferative assay, MCF7; assay type: cell-based, human; details: MCF7, 48 h, read-out: IC50 MCF7
# Method in brief: (§1)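 HepG2 (passage 11), MCF7 (passage 13) and normal WI-38 fibroblasts were seeded at […]. Cells were exposed to test compound at 0.5, 1, 10, 20, 50 and 100 μM for 48 h, then incubated with MTT for 4 h. Formazan was dissolved in DMSO and read at 570 nm. Untreated and doxorubicin-treated cells were included. IC50 came from dose–response curves, mean ± SEM of two independent experiments.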
# p53 = experiment: qRT-PCR expression of p53 in HepG2; assay type: cell-based, human; details: HepG2, 8 h incubation at IC50 concentration, mean ± SEM
# cleaved caspase 3 = experiment: Active cleaved caspase 3 activity in HepG2, colorimetric kit; assay type: cell-based, human; details: HepG2, IC50 concentration, 12 h
# HepG2 cells = experiment: MTT anti-proliferative assay, HepG2; assay type: cell-based, human; details: HepG2, 48 h, read-out: IC50 HepG2
# Method in brief: as §1
# WI-38 cells = experiment: MTT assay, normal fibroblasts WI-38; assay type: cell-based; details: read-out: IC50 WI-38, WI-38 normal fibroblasts, 48 h, mean ± SEM
# [3] = system: HepG2, MCF7 and WI-38 cells; experiment: MTT anti-proliferative assay, cell lines summarised together in text; assay type: cell-based; details: Homo sapiens
# Method in brief: as §1
# [4] = read-out: IC50 against cancer cell lines
molecule,measurement,setting,value
"O=c1[nH]nc(-c2nnc(S)o2)c2ccccc12 [Compound 1, 4-(5-mercapto-1,3,4-oxadiazol-2-yl)phthalazin-1(2H)-one]",decrease in Topo II concentration,[1],84%
same,reduction in MAPK concentration compared to untreated cells,[2],84%
same,Fold induction from untreated cells Caspase 3,caspase 3,3.10 ± 0.21 ^a fold
same,down-regulation (inhibition) of txnrd1 expression,txnrd1,33%
same,Fold induction from untreated cells Txnrd1,txnrd1,0.67 ± 0.03 fold
same,inhibition in cdk1 expression,cdk1,~78%
same,Fold induction from untreated cells Cdk1,"cdk1; HepG2, 8 h incubation at IC50 concentration, mean ± SEM",0.22 ± 0.03 ^a fold
same,IC50,MCF7 cells; Homo sapiens,4.9 ± 0.8 µM
same,Fold induction from untreated cells p53,p53,3.83 ± 0.11 ^a fold
same,elevation in activity of active cleaved caspase 3 compared to untreated cells,cleaved caspase 3,~7 fold
same,IC50,HepG2 cells; Homo sapiens,4.5 ± 1.1 µM
"CCSc1nnc(-c2n[nH]c(=O)c3ccccc23)o1 [Compound 2a, 4-(5-(Ethylthio)-1,3,4-oxadiazol-2-yl)phthalazin-1(2H)-one]",IC50,MCF7 cells; Homo sapiens,55.8 ± 4 µM
same,IC50,HepG2 cells; Homo sapiens,61.3 ± 4.2 µM
"O=c1[nH]nc(-c2nnc(SCc3ccccc3)o2)c2ccccc12 [Compound 2b, 4-(5-(Benzylthio)-1,3,4-oxadiazol-2-yl)phthalazin-1(2H)-one]",IC50,MCF7 cells; Homo sapiens,68.2 ± 4.4 µM
same,IC50,HepG2 cells; Homo sapiens,58.9 ± 4 µM
"O=C(CSc1nnc(-c2n[nH]c(=O)c3ccccc23)o1)c1ccccc1 [Compound 2c, 4-(5-((2-Oxo-2-phenylethyl)thio)-1,3,4-oxadiazol-2-yl)phthalazin-1(2H)-one]",IC50,MCF7 cells; Homo sapiens,57.3 ± 4.2 µM
same,IC50,HepG2 cells; Homo sapiens,66.1 ± 4.5 µM
"O=C(CSc1nnc(-c2n[nH]c(=O)c3ccccc23)o1)c1cccc([N+](=O)[O-])c1 [Compound 2d, 4-(5-((2-(3-Nitrophenyl)-2-oxoethyl)thio)-1,3,4-oxadiazol-2-yl)phthalazin-1(2H)-one]",IC50,MCF7 cells; Homo sapiens,> 100 µM
same,IC50,HepG2 cells; Homo sapiens,> 100 µM
"CC(=O)c1ccc(NC(=O)CSc2nnc(-c3n[nH]c(=O)c4ccccc34)o2)cc1 [Compound 4a, N-(4-Acetylphenyl)-2-((5-(4-oxo-3,4-dihydrophthalazin-1-yl)-1,3,4-oxadiazol-2-yl)thio)acetamide]",IC50,MCF7 cells; Homo sapiens,76.2 ± 4.7 µM
same,IC50,HepG2 cells; Homo sapiens,72.6 ± 4.8 µM
"NS(=O)(=O)c1ccc(NC(=O)CSc2nnc(-c3n[nH]c(=O)c4ccccc34)o2)cc1 [Compound 4b, 2-((5-(4-Oxo-3,4-dihydrophthalazin-1-yl)-1,3,4-oxadiazol-2-yl)thio)-N-(4-sulfamoylphenyl)acetamide]",IC50,MCF7 cells; Homo sapiens,> 100 µM
same,IC50,HepG2 cells; Homo sapiens,83.9 ± 5.2 µM
"Cc1ccc(NC(=O)CSc2nnc(-c3n[nH]c(=O)c4ccccc34)o2)cc1 [Compound 4c, 2-((5-(4-Oxo-3,4-dihydrophthalazin-1-yl)-1,3,4-oxadiazol-2-yl)thio)-N-(p-tolyl)acetamide]",IC50,MCF7 cells; Homo sapiens,36.3 ± 3.2 µM
same,IC50,HepG2 cells; Homo sapiens,28.1 ± 2.9 µM
"O=C(CSc1nnc(-c2n[nH]c(=O)c3ccccc23)o1)Nc1ccc(Cl)cc1 [Compound 4d, N-(4-Chlorophenyl)-2-((5-(4-oxo-3,4-dihydrophthalazin-1-yl)-1,3,4-oxadiazol-2-yl)thio)acetamide]",IC50,MCF7 cells; Homo sapiens,49.5 ± 3.9 µM
same,IC50,HepG2 cells; Homo sapiens,53.9 ± 3.8 µM
"Cc1ccc(NCSc2nnc(-c3nn(CNc4ccc(C)cc4)c(=O)c4ccccc34)o2)cc1 [Compound 7a, 2-((p-Tolylamino)methyl)-4-(5-(((p-tolylamino)methyl)thio)-1,3,4-oxadiazol-2-yl)phthalazin-1(2H)-one]",IC50,MCF7 cells; Homo sapiens,26.2 ± 2.5 µM
same,IC50,HepG2 cells; Homo sapiens,23.5 ± 2.8 µM
"O=c1c2ccccc2c(-c2nnc(SCNc3ccc(Cl)cc3)o2)nn1CNc1ccc(Cl)cc1 [Compound 7b, 2-(((4-Chlorophenyl)amino)methyl)-4-(5-((((4-chlorophenyl)amino)methyl)thio)-1,3,4-oxadiazol-2-yl)phthalazin-1(2H)-one]",IC50,MCF7 cells; Homo sapiens,31.3 ± 2.8 µM
same,IC50,HepG2 cells; Homo sapiens,33.3 ± 3.4 µM
"O=c1c2ccccc2c(-c2nnc(SCNc3ccccc3Cl)o2)nn1CNc1ccccc1Cl [Compound 7c, 2-(((2-Chlorophenyl)amino)methyl)-4-(5-((((2-chlorophenyl)amino)methyl)thio)-1,3,4-oxadiazol-2-yl)phthalazin-1(2H)-one]",IC50,MCF7 cells; Homo sapiens,15.4 ± 1.2 µM
same,IC50,WI-38 cells,23.2 ± 1.2 µM
same,IC50,HepG2 cells; Homo sapiens,17.2 ± 1.9 µM
"COc1ccc(NCSc2nnc(-c3nn(CNc4ccc(OC)cc4)c(=O)c4ccccc34)o2)cc1 [Compound 7d, 2-(((4-Methoxyphenyl)amino)methyl)-4-(5-((((4-methoxyphenyl)amino)methyl)thio)-1,3,4-oxadiazol-2-yl)phthalazin-1(2H)-one]",decrease in Topo II concentration,[1],31%
same,Fold induction from untreated cells Caspase 3,caspase 3,2 fold and 1.96 ± 0.09 ^a fold
same,Fold induction from untreated cells Txnrd1,txnrd1,1.02 ± 0.16 fold
same,IC50,MCF7 cells; Homo sapiens,5.5 ± 0.4 µM
same,Fold induction from untreated cells p53,p53,2 fold and 2.16 ± 0.12 ^a fold
same,IC50,HepG2 cells; Homo sapiens,6.3 ± 0.7 µM
same,IC50,[3]; [4],5.5 to 15 µM
"O=c1c2ccccc2c(-c2nnc(SCNc3ccc([N+](=O)[O-])cc3)o2)nn1CNc1ccc([N+](=O)[O-])cc1 [Compound 7e, 2-(((4-Nitrophenyl)amino)methyl)-4-(5-((((4-nitrophenyl)amino)methyl)thio)-1,3,4-oxadiazol-2-yl)phthalazin-1(2H)-one]",Fold induction from untreated cells Caspase 3,caspase 3,2 fold and 2.22 ± 0.14 ^a fold
same,Fold induction from untreated cells Txnrd1,txnrd1,1.11 ± 0.10 fold
same,IC50,MCF7 cells; Homo sapiens,8.4 ± 0.9 µM
same,IC50,WI-38 cells,21.6 ± 1.8 µM
same,Fold induction from untreated cells p53,p53,2 fold and 2.02 ± 0.08 ^a fold
same,IC50,HepG2 cells; Homo sapiens,7 ± 1.5 µM
same,IC50,[3]; [4],5.5 to 15 µM
"O=c1c2ccccc2c(-c2nnc(SCNc3cccnc3)o2)nn1CNc1cccnc1 [Compound 7f, 2-((Pyridin-3-ylamino)methyl)-4-(5-(((pyridin-3-ylamino)methyl)thio)-1,3,4-oxadiazol-2-yl)phthalazin-1(2H)-one]",IC50,MCF7 cells; Homo sapiens,20.8 ± 1.9 µM
same,IC50,HepG2 cells; Homo sapiens,21.8 ± 2.3 µM
"O=c1[nH]nc(-c2nnc(SCNC3CCCCC3)o2)c2ccccc12 [Compound 7g, 4-(5-(((Cyclohexylamino)methyl)thio)-1,3,4-oxadiazol-2-yl)phthalazin-1(2H)-one]",IC50,MCF7 cells; Homo sapiens,45.5 ± 3.8 µM
same,IC50,HepG2 cells; Homo sapiens,42.9 ± 3.7 µM
"COc1cccc2c1C(=O)c1c(O)c3c(c(O)c1C2=O)C[C@@](O)(C(=O)CO)C[C@@H]3O[C@H]1C[C@H](N)[C@H](O)[C@H](C)O1 [DOX, Doxorubicin, reference compound]",decrease in Topo II concentration,[1],87%
same,reduction in MAPK concentration compared to untreated cells,[2],85%
same,down-regulation (inhibition) of txnrd1 expression,txnrd1,56%
same,inhibition in cdk1 expression,cdk1,~75%
same,IC50,MCF7 cells; Homo sapiens,4.2 ± 0.2 µM
same,IC50,HepG2 cells; Homo sapiens,4.5 ± 0.3 µM
same,IC50,[3]; read-out: IC50 against all cells investigated,4 to 7 µM
"S-(5-(4-Oxo-3,4-dihydrophthalazin-1-yl)-1,3,4-oxadiazol-2-yl)2-(2-isonicotinoylhydrazinyl)ethanethioate [Compound 3]",IC50,"MCF7 cells; MTT, mean ± SEM",40 ± 3.6 µM
same,IC50,WI-38 cells,44.6 ± 4.2 µM
same,IC50,"HepG2 cells; MTT, mean ± SEM",38.4 ± 3.5 µM
